Experimental data reported in publication PMC7009771 (EFSA Journal, 2018).
≈ marks a conversion by molar mass, not a printed value. Entries after “also recorded” stand apart in the source; their conditions may differ. Where two headings read alike, the source gives them in different places.

What was measured:
CD [Crl:CD(SD)] rats [1] = assay: 90-day oral toxicity study in rats; format: in vivo
Outline: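 Candidate substance given by oral gavage to CD rats of both sexes for 13 weeks at up to 100 mg/kg bw per day, with doses chosen from a 28-day dietary range-finder. Margin of safety derived from the 90-day NOAEL against APET exposure estimates: chronic 3.8 (adult) or 9.5 (child) µg/kg bw per day, and acute 0.076 mg/kg bw for a 3-year-old child.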

[2] = ref Senomyx, 2015, cited from earlier work
[3] = heated for 24 h at 110°C; ref Senomyx, 2015; cited from earlier work
[4] = 24 h at 100°C, ref Senomyx, 2015, cited from earlier work
[5] = test system: human peripheral blood lymphocytes (HPBL); conditions: ref Nucro-Technics (2013b), cited from earlier work; for relative cell growth (RCG) (test vs. solvent control) / relative mitotic index (RMI) (test vs. solvent control): 3-h exposure without S9-mix
bone marrow of CD-1 mice = conditions: ref WIL Research (2013a), cited from earlier work
CD [Crl:CD(SD)] rats [6] = conditions: 28 days, gavage, rats males and females; ref Charles River (2013); cited from earlier work
CD [Crl:CD(SD)] rats [7] = conditions: 90 days, gavage, rats males and females; ref Charles River (2014); cited from earlier work
[8] = in vitro; ref CiToxLab, 2014; cited from earlier work
[9] = test system: Keratinocyte ARE-Reporter Cell Line KeratinoSens; conditions: in vitro; ref IIVS, 2013; cited from earlier work
humans = conditions: 112 subjects completed, ref Harrison Research Laboratories, 2014a,b; cited from earlier work
[10] = test system: 67 receptor binding assays for G-protein coupled receptors (GPCRs), ion channels, nuclear receptors and transporters; conditions: significant = ≥ 50% inhibition or stimulation; 67 assays; ref Ricerca, 2012; cited from earlier work
hERG ion channel = conditions: 10 μM; ref AVIVA, 2012; cited from earlier work
CYP2C19 [11] = conditions: 10 μM (~ […]), pooled human liver microsomes; ref Absorption Systems, 2013a; cited from earlier work
CYP2C19 [12] = conditions: human liver microsomes; ref Absorption Systems, 2013b; cited from earlier work
Balb/c 3T3 cells = conditions: based on 3T3 NRU test; ref CeeTox, 2013; cited from earlier work
[13] = 3-h exposure with S9-mix, 1.3 μg/mL
[14] = 3-h exposure with S9-mix, 2.5 μg/mL
[15] = 3-h exposure with S9-mix, 5.0 μg/mL
[16] = 20-h exposure without S9, 23 μg/mL
[17] = 20-h exposure without S9, 39 μg/mL
[18] = 20-h exposure without S9, 65 μg/mL
[19] = 20-h exposure without S9, 110 μg/mL

Cc1ccc(OCC(=O)N(Cc2cccs2)c2ccn[nH]2)cc1 [FL‐no: 16.133, 2‐(4‐methylphenoxy)‐N‐(1H‐pyrazol‐3‐yl)‐N‐(thiophen‐2‐ylmethyl)acetamide]
Margin of safety (CD [Crl:CD(SD)] rats [1]; Adult, 90-day NOAEL 100 mg/kg bw per day vs chronic APET 3.8 μg/kg bw per day): 26,300 | Margin of safety (CD [Crl:CD(SD)] rats [1]; Child, 90-day NOAEL 100 mg/kg bw per day vs chronic APET 9.5 μg/kg bw per day): 10,500 | MoE, acute exposure (CD [Crl:CD(SD)] rats [1]; children, 90-day NOAEL vs maximum acute dietary exposure about 0.08 mg/kg bw): more than 1,000 | Solubility in ethanol ([2]; 95% ethanol): > 308 mM | Solubility in water ([2]; pH = 7): 0.12 mM (≈ 0.0393 mg/mL) | Solubility in triacetine [2]: 40.47 mM (≈ 13.3 mg/mL) | Dry powder stability [3]: stable | percentage remaining ([4]; aqueous citric buffer pH 2.8): 90.1% | percentage remaining ([4]; aqueous citric buffer pH 4.0): 97.2% | percentage remaining ([4]; phosphoric acid buffer pH 7.1): 83.5% | relative cell growth (RCG) [5, 13]: 109% | relative mitotic index (RMI) [5, 13]: 61% | relative cell growth (RCG) [5, 14]: 100% | relative mitotic index (RMI) [5, 14]: 55% | relative cell growth (RCG) [5, 15]: 121% | relative mitotic index (RMI) [5, 15]: 45% | relative cell growth (RCG) ([5]; 3-h exposure with S9-mix, 10 μg/mL): 130% | relative cell growth (RCG) ([5]; 3-h exposure with S9-mix, 20 μg/mL): 97% | relative cell growth (RCG) ([5]; 3-h exposure with S9-mix, 40 μg/mL): 84% | relative cell growth (RCG) ([5]; 3-h exposure with S9-mix, 80 μg/mL): 60% | relative cell growth (RCG) ([5]; 3-h exposure with S9-mix, 160 μg/mL): 11% | relative cell growth (RCG) (test vs. solvent control) ([5]; 35 μg/mL): 108% | relative mitotic index (RMI) (test vs. solvent control) ([5]; 35 μg/mL): 102% | relative cell growth (RCG) (test vs. solvent control) ([5]; 58 μg/mL): 93% | relative mitotic index (RMI) (test vs. solvent control) ([5]; 58 μg/mL): 88% | relative cell growth (RCG) (test vs. solvent control) ([5]; 97 μg/mL): 98% | relative mitotic index (RMI) (test vs. solvent control) ([5]; 97 μg/mL): 110% | relative cell growth (RCG) (test vs. solvent control) ([5]; 160 μg/mL): 60% | relative mitotic index (RMI) (test vs. solvent control) ([5]; 160 μg/mL): 48% | relative cell growth (RCG) (test vs. solvent control) ([5]; 270 μg/mL): 18% | relative cell growth (RCG) [5, 16]: 100% | relative mitotic index (RMI) [5, 16]: 106% | relative cell growth (RCG) [5, 17]: 97% | relative mitotic index (RMI) [5, 17]: 82% | relative cell growth (RCG) [5, 18]: 60% | relative mitotic index (RMI) [5, 18]: 57% | relative cell growth (RCG) [5, 19]: 56% | relative mitotic index (RMI) [5, 19]: 0% | relative cell growth (RCG) ([5]; 20-h exposure without S9, 180 μg/mL): 19% | ratio PCEs/TE (bone marrow toxicity) vs vehicle control (bone marrow of CD-1 mice; CD-1 mice, 1,000-2,000 mg/kg bw per day): No decrease | Micronucleus assay result (incidence of MNPCEs) (bone marrow of CD-1 mice; CD-1 mice, gavage, 1,000, 1,500 and 2,000 mg/kg bw per day, three consecutive days): No statistically significant increases; also recorded: Negative | clinical signs of toxicity (bone marrow of CD-1 mice; CD-1 mice, gavage, up to 2,000 mg/kg bw per day): No clinical signs of toxicity | Result: NOEL (CD [Crl:CD(SD)] rats [6]): NOEL: ≥ 100 mg/kg bw per day | Result: NOEL (CD [Crl:CD(SD)] rats [7]): NOEL: ≥ 100 mg/kg bw per day | skin sensitisation potential, DPRA [8]: may exhibit a skin sensitisation potential | skin sensitisation potential, KeratinoSens Assay [9]: may exhibit a skin sensitisation potential | skin sensitisation, HRIPT result (humans): negative result | responses in lead profiling receptor screen [10]: No significant responses | inhibition of hERG ion channel current (hERG ion channel): < 10% | CYP2C19 inhibition (CYP2C19 [11]): significant inhibition | time-dependent inhibition of CYP2C19 (CYP2C19 [12]): No evidence of time‐dependent CYP inhibition | phototoxic potential (Panel conclusion) (Balb/c 3T3 cells): does not anticipate that [FL‐no: 16.133] has a phototoxic potential
